Experimental findings from ChEMBL document CHEMBL5674889, “Enhanced JunD/RSK3 signalling due to loss of BRD4/FOXD3/miR-548d-3p axis determines BET inhibition resistance” (2020) are described below.

The subject of test [1] is BT-549. Description: Antiproliferative activity in human BT-549 cells assessed as cell growth in the presence of miR-548d-3p inhibitor at 1 uM by CCK-8 assay. It is filed as functional, cell-based. An outline of the steps:
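BLBC cells transfected with miR-548d-3p mimic or inhibitor, with or without JQ1; growth read by CCK-8 assay relative to DMSO-treated control, seeded at 3000/well. Triplicates, mean ± SD, one-way ANOVA.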
(In general: Tetrazolium dyes change colour on reduction, which living cells bring about.)

Test [2] concerns MDA-MB-231. Description: Induction of apoptosis in human MDA-MB-231 cells over expressing RSK3 assessed as early apoptotic cells at 1 uM by Annexin V-FITC flow cytometric analysis (reference value: 3.85%). It is filed as functional. The procedure, abridged:
(§1)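 Stable clones (vector, RSK3-overexpressing or RPS6KA2-knockdown) treated ± JQ1 1 μM. Cells washed twice in PBS, resuspended at 1 × 10^6 cells/ml in binding buffer, stained with Annexin V-FITC and propidium iodide for 10 min at room temperature in the dark, then read by flow cytometry. Three independent experiments; one-way ANOVA.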

In test [3] the test system is MDA-MB-231. Description: Induction of apoptosis in human MDA-MB-231 cells expressing vector control assessed as viable cells at 1 uM by Annexin V-FITC flow cytometric analysis (reference value: 91.91%). It counts as functional. The conditions noted are these: read-out: Activity. The procedure, abridged:
as §1
(In general: A flow cytometer gives signals particle by particle.)

Test [4] relates to MDA-MB-231. Description: Induction of apoptosis in human MDA-MB-231 cells assessed as caspase-3 cleavage in the presence of osimertinib at 1 uM by Western blotting analysis. It is filed as functional, cell-based. (In western blotting, separated proteins are transferred to a membrane and probed.)
The test system of test [5] is MDA-MB-231. Nature of the test: Downregulation of miR-548d-3p expression in human MDA-MB-231 cells at 1 uM by real-time PCR analysis. It is filed as functional, cell-based.
For test [6], the target named is T1, Transcription factor JunD (Homo sapiens) (UniProt P17535).
T1 sequence (whole entry): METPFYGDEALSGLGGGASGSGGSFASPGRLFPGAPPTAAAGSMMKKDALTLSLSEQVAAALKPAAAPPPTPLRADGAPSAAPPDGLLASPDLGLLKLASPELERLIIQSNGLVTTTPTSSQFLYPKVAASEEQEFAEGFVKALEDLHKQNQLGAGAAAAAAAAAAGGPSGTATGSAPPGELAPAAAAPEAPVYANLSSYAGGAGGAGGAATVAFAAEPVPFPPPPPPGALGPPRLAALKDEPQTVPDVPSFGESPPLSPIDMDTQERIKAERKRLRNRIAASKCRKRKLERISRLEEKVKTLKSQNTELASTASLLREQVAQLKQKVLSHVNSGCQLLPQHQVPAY
Description: Binding affinity of JunD in human BT-549 cells assessed RPS6KA2 expression at 1 uM for 24 hrs by ChIP analysis. It is filed as cell-based.

In test [7] the test system is BT-549. Nature of the test: Cytotoxicity in human RSK3-overexpressing BT-549 cells assessed as cell viability at 1 uM for 48 hrs by CellTiter-Glo luminescent cell viability assay. It is filed as functional, cell-based. The procedure, abridged: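 CellTiter-Glo viability: stable overexpressing or shRNA clones (puromycin 1.0 μg/ml selection) seeded 3000 cells/well, adhered overnight, then exposed to 1 μM for 48 h. Luminescence is background-subtracted and normalised to DMSO-treated control. Triplicates, mean ± SD, one-way ANOVA. MDA-MB-231 cells are kept in DMEM and BT549 in RPMI-1640, each with 10% FBS.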

For test [8], the system named is MDA-MB-231. Nature of the test: Effect on induction of RPS6KA2 transcription in human MDA-MB-231 cells assessed as enhanced luciferase activity at 1 uM for 6 hrs by Luciferase reporter assay. It counts as functional, cell-based. An outline of the steps:
(§2)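 Control or JunD-shRNA BLBC cells were transfected with the RPS6KA2 enhancer luciferase reporter (FuGene 6, 24 h) and then treated with DMSO or JQ1 1 μM for 6 h. Dual-luciferase read-out given as fold induction over vector control. Three experiments in triplicate.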

Test [9] relates to BT-549. Nature of the test: Effect on induction of RPS6KA2 transcription in human BT-549 cells assessed as enhanced luciferase activity at 1 uM for 6 hrs by Luciferase reporter assay. It counts as functional, cell-based. The procedure, abridged:
as §2

For test [10], the system named is MDA-MB-231. Nature of the test: Antiproliferative activity in human FOXD3-knockdown MDA-MB-231 cells co-silenced with shRNA of RPS6KA2 assessed as cell growth at 1 uM by CCK-8 assay. It is filed as functional, cell-based.
For test [11], the system named is MDA-MB-231. Description: Inhibition of FOXD3/-BRD4 protein-protein interaction in human MDA-MB-231 cells at 1 uM by Co-immunoprecipitation analysis. It is filed as cell-based. An outline of the steps: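 Endogenous FOXD3 or BRD4 pulled down from MDA-MB-231 lysates with specific antibodies; partner detected by western blot.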
Test [12] relates to MDA-MB-231. Nature of the test: Effect on JUND dependent RPS6KA2 transcription in human JUND-knockdown MDA-MB-231 cells assessed reduction in transcription level at 1 uM by EMSA analysis. It is filed as functional, cell-based.
Test [13] has as its system MDA-MB-231. Nature of the test: Induction of apoptosis in human MDA-MB-231 cells in the presence of osimertinib at 1 uM by flow cytometry analysis. It counts as functional, cell-based. An outline of the steps: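 Cells given JQ1 and/or osimertinib, then stained with Annexin V-FITC plus propidium iodide (10 min, room temperature, dark; 1 × 10^6 cells/ml in binding buffer after two PBS washes) and analysed by flow cytometry; one-way ANOVA.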

Test [14] concerns BT-549. Nature of the test: Antiproliferative activity in human BT-549 cells assessed as cell growth for 48 hrs in the presence of osimertinib at 1 uM by CCK-8 assay. It is filed as functional, cell-based. An outline of the steps: (§3)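 Cells seeded 3000/well, adhered overnight, treated with JQ1 (1 μM) with or without osimertinib (1 μM) for 48 h; growth by CCK-8 kit, normalized to DMSO-treated control; triplicates, mean ± SD, one-way ANOVA.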

Test [15] concerns BT-549. Nature of the test: Effect on human RPS6KA2 knockdown BT-549 cells assessed as RSK3 protein expression at 1 uM for 24 hrs by Western blot analysis. It counts as functional, cell-based.
For test [16], the system named is BT-549. Nature of the test: Effect on human BRD4-knockdown BT-549 cells assessed as miR-548d-3p expression at 1 uM by real-time PCR analysis. It is filed as functional, cell-based.
For test [17], the system named is MDA-MB-231. Description: Antiproliferative activity in human MDA-MB-231 cells assessed as cell growth in the presence of AZ5104 at 1 uM by CellTiter-Glo luminescent cell viability assay. It counts as functional, cell-based. An outline of the steps:
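BLBC cells seeded at 3000/well, adhered overnight, then exposed to JQ1 (1 μM) with or without an EGFR inhibitor (1 μM) for 48 h; control and RPS6KA2-shRNA clones tested. Viability by CellTiter-Glo luminescence, background-subtracted and normalized to DMSO-treated control; triplicates, mean ± SD, one-way ANOVA against JQ1 alone.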

In test [18] the test system is BT-549. Nature of the test: Effect on human BRD4-knockdown BT-549 assessed as decreased luciferase activity at 1 uM for 6 hrs by Luciferase reporter assay. It counts as functional, cell-based.
Test [19] relates to BT-549. Description: Antiproliferative activity in human BT-549 cells assessed as cell growth inhibition for 48 hrs in the presence of […] at 1 uM by CCK-8 assay. It is filed as functional, cell-based.
Test [20] deals with MDA-MB-231. Nature of the test: Antiproliferative activity in human MDA-MB-231 cells assessed as cell growth for 48 hrs in the presence of osimertinib at 1 uM by CCK-8 assay. It counts as functional, cell-based. The procedure, abridged:
as §3

Test [21] relates to MDA-MB-231. Nature of the test: Antiproliferative activity in human FOXD3-knockdown MDA-MB-231 cells co-silenced with shRNA of JUND assessed as cell growth at 1 uM by CCK-8 assay. It is filed as functional, cell-based.
Test [22] concerns MDA-MB-231. Description: Induction of apoptosis in human RPS6KA2-knockdown MDA-MB-231 cells at 1 uM by FACS assay. It is filed as functional, cell-based. An outline of the steps: as §1
The subject of test [23] is MDA-MB-231. Nature of the test: Antiproliferative activity in human RPS6KA2 expressed in JUND knock-down MDA-MB-231 cells assessed as inhibition of cell growth at 1 uM by CCK-8 assay. It counts as functional, cell-based.

Active and inactive are the calls of the source. The rule behind the calls is not given here.

`Cc1sc2c(c1C)C(c1ccc(Cl)cc1)=N[C@@H](CC(=O)OC(C)(C)C)c1nnc(C)n1-2`: the result (with BT-549 [1]; in the test with MDA-MB-231 [4]; in the test on MDA-MB-231 [5]; in test [6]; in the test on BT-549 [7]; in the test on MDA-MB-231 [8]) was Active. The result with BT-549 [9], in the test on MDA-MB-231 [10], in the test with MDA-MB-231 [12], in the test with MDA-MB-231 [13], in the test on BT-549 [14] and in the test on BT-549 [15] was Active. Further, the result in the test with BT-549 [16], in the test with MDA-MB-231 [17], with BT-549 [18], in the test on BT-549 [19], in the test on MDA-MB-231 [20] and in the test with MDA-MB-231 [21] was Active. Moreover, the result in the test on MDA-MB-231 [22] and in the test with MDA-MB-231 [23] was Active. For the same compound, the Activity in the test on MDA-MB-231 [2] worked out at 7.14%. Moreover, the viability at 1 µM in the test on MDA-MB-231 [3] was determined as 76.7%. The inhibition result in the test on MDA-MB-231 [11] is “Active”.
